Calls of active or inactive are those of the source. No cut-off for these calls is given here.
How the values were obtained:
[1] = fCmax in Sprague-Dawley rat brain at 2 mg/kg, ip measured after 8 to 24 hrs by LC-MS/MS method; type: ADME, organism-based; conditions: in vivo
[2] = Efflux ratio in MDCK2-MDR1 cells at 1 uM incubated fro 1 hr by LC-MS/MS method; type: ADME, cell-based, Canis lupus familiaris; conditions: dog, MDCK-MDR1
[3] = Clearance in rat liver microsomes at 0.5 uM incubated up to 30 mins in presence of NADPH by LC-MS/MS method; type: ADME, microsome; conditions: read-out: CLH
[4] = molecular target: Voltage-gated inwardly rectifying potassium channel KCNH2 (Homo sapiens, UniProt Q12809); assay: Inhibition of human ERG
Sequence of Voltage-gated inwardly rectifying potassium channel KCNH2 (Q12809 whole entry): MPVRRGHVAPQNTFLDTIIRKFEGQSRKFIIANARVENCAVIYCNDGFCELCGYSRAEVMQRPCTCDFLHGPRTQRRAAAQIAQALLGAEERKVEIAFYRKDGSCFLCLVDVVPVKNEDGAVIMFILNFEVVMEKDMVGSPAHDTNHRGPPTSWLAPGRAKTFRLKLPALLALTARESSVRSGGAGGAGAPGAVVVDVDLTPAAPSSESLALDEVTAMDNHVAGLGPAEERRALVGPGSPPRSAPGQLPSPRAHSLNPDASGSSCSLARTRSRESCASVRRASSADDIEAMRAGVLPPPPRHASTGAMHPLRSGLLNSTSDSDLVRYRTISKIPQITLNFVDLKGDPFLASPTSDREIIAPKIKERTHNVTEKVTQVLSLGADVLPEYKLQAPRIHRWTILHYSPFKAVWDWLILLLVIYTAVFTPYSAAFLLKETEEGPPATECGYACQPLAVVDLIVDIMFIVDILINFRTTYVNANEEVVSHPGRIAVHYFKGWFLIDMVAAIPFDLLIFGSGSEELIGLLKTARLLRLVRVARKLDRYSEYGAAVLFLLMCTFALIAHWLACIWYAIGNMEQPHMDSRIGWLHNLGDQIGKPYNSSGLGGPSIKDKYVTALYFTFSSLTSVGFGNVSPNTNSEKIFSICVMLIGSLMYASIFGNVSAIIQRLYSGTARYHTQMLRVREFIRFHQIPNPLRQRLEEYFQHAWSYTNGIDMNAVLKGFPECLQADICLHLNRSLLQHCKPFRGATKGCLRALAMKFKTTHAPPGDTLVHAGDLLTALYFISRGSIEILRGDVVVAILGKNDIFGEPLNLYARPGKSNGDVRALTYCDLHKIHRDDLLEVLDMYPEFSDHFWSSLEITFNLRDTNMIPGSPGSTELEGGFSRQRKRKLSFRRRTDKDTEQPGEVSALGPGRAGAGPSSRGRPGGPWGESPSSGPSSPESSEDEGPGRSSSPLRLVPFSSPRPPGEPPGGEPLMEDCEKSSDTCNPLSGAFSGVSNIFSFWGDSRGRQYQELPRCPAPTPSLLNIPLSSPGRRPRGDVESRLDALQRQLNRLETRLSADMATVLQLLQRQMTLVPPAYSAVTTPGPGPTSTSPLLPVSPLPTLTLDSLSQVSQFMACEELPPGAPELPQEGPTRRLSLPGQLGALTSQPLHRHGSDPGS

[5] = Clearance in human liver microsomes at 0.5 uM incubated up to 30 mins in presence of NADPH by LC-MS/MS method; type: ADME, microsome; conditions: read-out: CLH
[6] = molecular target: T1, Sodium- and chloride-dependent glycine transporter 1 (Homo sapiens, UniProt P48067); assay: Displacement of [3H]N-Methyl-SSR504734 from human GlyT1c expressed in cell membranes incubated for 1 hr by liquid scintillation spectrometry
T1 sequence (P48067 whole entry): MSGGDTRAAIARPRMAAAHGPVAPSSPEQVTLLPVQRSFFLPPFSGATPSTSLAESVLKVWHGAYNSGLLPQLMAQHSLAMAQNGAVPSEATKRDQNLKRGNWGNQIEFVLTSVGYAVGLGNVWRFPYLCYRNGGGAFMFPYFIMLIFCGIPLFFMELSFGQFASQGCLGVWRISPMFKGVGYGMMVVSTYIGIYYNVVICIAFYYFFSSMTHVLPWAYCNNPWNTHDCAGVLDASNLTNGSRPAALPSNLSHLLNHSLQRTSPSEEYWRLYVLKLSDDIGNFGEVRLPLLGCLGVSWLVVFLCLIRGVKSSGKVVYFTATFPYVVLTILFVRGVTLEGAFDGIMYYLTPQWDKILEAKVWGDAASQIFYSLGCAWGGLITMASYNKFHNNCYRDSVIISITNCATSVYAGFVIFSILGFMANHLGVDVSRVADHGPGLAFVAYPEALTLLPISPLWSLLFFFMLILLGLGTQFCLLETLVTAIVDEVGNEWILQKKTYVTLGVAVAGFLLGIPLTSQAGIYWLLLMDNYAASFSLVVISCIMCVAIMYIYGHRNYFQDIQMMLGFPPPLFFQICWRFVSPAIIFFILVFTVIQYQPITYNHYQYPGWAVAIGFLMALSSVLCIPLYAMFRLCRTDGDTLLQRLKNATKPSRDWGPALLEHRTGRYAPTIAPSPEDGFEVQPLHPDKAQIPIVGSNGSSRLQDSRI

Mus musculus [7] = assay: In-vivo binding affinity to GlyT1 in mouse assessed as target occupancy in forebrains dosed intraperitoneally using [3H]N-methyl-SSR504734 as radioligand after 1 hr by liquid scintillation counting method; type: functional; conditions: ip
How it was run: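 Mice dosed i.p. at several doses; forebrain homogenates then tested ex vivo for binding of a GlyT1 radioligand to give target occupancy, with ED50 for 50% occupancy estimated across the dose range.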

[8] = Drug level in Sprague-Dawley rat brain at 0.2 mg/kg, ip measured after 8 to 24 hrs by LC-MS/MS method; type: ADME, organism-based; conditions: in vivo, read-out: Drug uptake
[9] = molecular target: T2, Sodium- and chloride-dependent glycine transporter 1 (Homo sapiens) (UniProt P48067); assay: Non-competitive inhibition of GlyT1c (unknown origin) expressed in Xenopus laevis oocytes clamped at -60 mV assessed as reduction in glycine-induced membrane currents at 300 nM pre-treated with glycine for 1 min followed by compound dosing for 3 mins by two-electrode voltage clamp assay; type: cell-based
T2 sequence (whole entry): T1 sequence (P48067 whole entry)
How it was run: (§1)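 Oocytes expressing GlyT1c were stimulated with 10 µM or 3000 µM glycine to evoke transporter current. Compound at 300 nM was added to the glycine solution, and % inhibition of the current was calculated. Mode of inhibition was judged by comparing inhibition at the two glycine levels. Data are mean ± SD, N>4 oocytes.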

[10] = molecular target: T2, Sodium- and chloride-dependent glycine transporter 1 (Homo sapiens); assay: Inhibition of GlyT1c (unknown origin) expressed in Xenopus laevis oocytes clamped at -60 mV assessed as reduction in 3000 uM glycine-induced membrane currents at 300 nM pre-treated with glycine for 1 min followed by compound dosing for 3 mins by two-electrode voltage clamp assay; type: cell-based; how it was run: as §1
[11] = molecular target: T2, Sodium- and chloride-dependent glycine transporter 1 (Homo sapiens); assay: Inhibition of GlyT1c (unknown origin) expressed in Xenopus laevis oocytes clamped at -60 mV assessed as reduction in 10 uM glycine-induced membrane currents at 300 nM pre-treated with glycine for 1 min followed by compound dosing for 3 mins by two-electrode voltage clamp assay; type: cell-based; how it was run: as §1
Mus musculus [12] = assay: Reversal of L687,414-induced hyperlocomotion in mouse at 0.3 to 3 mg/kg, ip dosed 120 mins before test followed by L687,414 dosing for 15 mins before test and measured after 60 mins by Wilcoxon-Mann-Whitney test; type: functional
How it was run: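 Non-habituated mice received test agent (0.3, 1.0, 3.0 mg/kg) or vehicle i.p. 120 min before test, then 50 mg/kg L-687,414 or vehicle i.p. 15 min before test; locomotor activity recorded for 60 min; n=8 mice per group, mean ± SEM; Mann-Whitney and Dunn's multiple comparisons tests.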

[13] = Permeability in MDCK2-MDR1 cells at 1 uM incubated fro 1 hr by LC-MS/MS method; type: ADME, cell-based, Canis lupus familiaris; conditions: dog, MDCK-MDR1; read-out: permeability
[14] = Solubility in water; type: physicochemical
[15] = Oral bioavailability in Sprague-Dawley rat at measured after 8 to 24 hrs by LC-MS/MS method; type: ADME, organism-based; conditions: in vivo
[16] = Oral bioavailability in dog; type: ADME, organism-based, Canis lupus familiaris; conditions: in vivo

Row | fCmax [1] [nM] | efflux ratio at 1 h, 1 µM [2] | microsomal CLint at 0.5 µM [3] [µL/min/mg] | microsomal CLint at 0.5 µM [5] [µL/min/mg] | Ki [6] [nM] | concentration [8] [nM] | inhibition [9] | inhibition [10] [%] | inhibition [11] [%] | Papp at 1 h, 1 µM [13] [×10⁻⁶ cm/s] | solubility [14] [µg/mL] | bioavailability [15] [%] | bioavailability [16] [%] | SMILES | IC50 [4] [µM] | ED50 (Mus musculus [7]) [mg/kg] | ED50 (Mus musculus [12]) [mg/kg] | inhibition (Mus musculus [12])
1 | 18.7 | 1.7 | 85 | < 23 | 0.9 | 0.9 | – | – | – | – | – | – | – | O=S(=O)(CC1CC1)NC1CN(c2ccc3c(c2)[C@@H](Cc2ccccc2)[C@@H](N2CCC2)CC3)C1 | 4.4 | 0.2 | – | –
2 | – | – | – | – | 47 | – | Active | 95 | 67 | – | – | – | – | C[C@H](Oc1ccc(S(C)(=O)=O)cc1C(=O)N1CCN(c2ncc(C(F)(F)F)cc2F)CC1)C(F)(F)F [BITOPERTIN] | – | – | – | –
3 | 2 | 12 | 55 | 10 | 0.8 | – | – | 39 | 97 | 22 | > 1000 | 17 | 75 | Cn1cnc(S(=O)(=O)NCCOc2ccc3c(c2)[C@@H](Cc2ccccc2)[C@@H](N2CCC2)CC3)c1 | 15 | 1.4 | 0.8 | Dose-dependent effect
